Experimental data reported in publication PMC11061834 (Journal of Natural Products, 2024).

Columns and labels:
[1] = system: 3T3-L1 cells; assay: Cell viability / cytotoxicity, CCK-8 assay; type: cell-based; settings: CCK-8, 48 h
Method in brief: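 3T3-L1 preadipocytes were seeded at 1 × 10^3 cells per well and incubated for 12 h. They were then exposed to varying concentrations of test compound for 48 h. Viability was measured with the CCK-8 kit following the manufacturer's guidelines, reading optical density at 450 nm. Data are means ± SD from triplicate experiments (n = 3), compared by Student's t test at P ≤ 0.05.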

[2] = cited from earlier work
[3] = system: PPARγ; settings: cited from earlier work

With `C=C(c1ccc(O)c(Oc2cc3c(cc2OC)CCN(C)[C@@H]3Cc2ccc(OC)cc2)c1)[C@H]1c2cc(O)c(OC)cc2CCN1C` [Compound 5, 1R,1′S-neoisoliensinine A] the maximum noncytotoxic concentration [1] was 5 µM.
In the case of `COc1ccc(C[C@@H]2c3cc(Oc4cc(C[C@H]5c6cc(OC)c(OC)cc6CCN5C)ccc4O)c(OC)cc3CCN2C)cc1` [Compound 8, 1′-epi-neferine], the maximum noncytotoxic concentration [1] is reported as 5 µM.
In the case of `C=C(c1ccc(O)c(Oc2cc3c(cc2OC)CCN(C)[C@@H]3Cc2ccc(OC)cc2)c1)[C@@H]1c2cc(OC)c(OC)cc2CCN1C` [Compound 2, 1R,1′R-neoneferine A], the maximum noncytotoxic concentration [1] is reported as 15 µM.
In the case of `C=C(c1ccc(O)c(Oc2cc3c(cc2OC)CCN(C)[C@@H]3Cc2ccc(OC)cc2)c1)[C@H]1c2cc(OC)c(OC)cc2CCN1C` [Compound 3, 1R,1′S-neoneferine A], the maximum noncytotoxic concentration [1] is reported as 5 µM.
For `COc1ccc(C[C@@H]2c3cc(Oc4cc(C[C@@H]5c6cc(OC)c(OC)cc6CCN5C)ccc4O)c(OC)cc3CCN2C)cc1` [Compound 7, neferine], the maximum noncytotoxic concentration [1] is listed as 10 µM, the “antiadipogenic activity (in words)” value [2] is listed as “antiadipogenic activity” and the “PPARγ inhibitory effect (in words)” value [3] is listed as “PPARγ inhibitory effect”.
In the case of `C=C(c1ccc(O)c(Oc2cc3c(cc2OC)CCN(C)[C@@H]3Cc2ccc(OC)cc2)c1)[C@@H]1c2cc(O)c(OC)cc2CCN1C` [Compound 4, 1R,1′R-neoisoliensinine A], the maximum noncytotoxic concentration [1] is reported as 10 µM.
